From ChEMBL document CHEMBL4316637, “Highly Modified Lanostane Triterpenes from Fruiting Bodies of the Basidiomycete Tomophagus sp” (J Nat Prod, 2019)
≈ marks a conversion by molar mass, not a printed value.

Key:
[1] = test system: Vero; experiment: Cytotoxicity against African green monkey Vero cells by GFP based microplate assay; assay type: cell-based; settings: Chlorocebus sabaeus
In short: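 Vero cells (nonmalignant African green monkey kidney […]) tested with a green fluorescent protein microplate assay.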

[2] = test system: Plasmodium falciparum; experiment: Antimalarial activity against Plasmodium falciparum K1 infected in human type A+ erythrocytes incubated for 24 hrs followed by [G-3H]-hypoxanthine incorporation and measured after 18 hrs by liquid scintillation counting method; assay type: functional, organism-based
In short: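 P. falciparum K1 (multidrug-resistant strain), tested in duplicate with the microculture radioisotope technique; IC50 derived.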

[3] = test system: Mycobacterium tuberculosis; experiment: Antitubercular activity against Mycobacterium tuberculosis H37Ra by GFP based microplate assay; assay type: functional
In short: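 Whole-cell assay on M. tuberculosis H37Ra growth, read by green fluorescent protein signal in microplates; activity given as MIC in μg/mL.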

SMILES | IC50 [1] [µM] | IC50 [2] [µM] | MIC [3] [µg/mL]
Cc1c2ccncc2c(C)c2c1[nH]c1ccccc12 [ELLIPTECINE] | 3.1 |  | 
CC1=CC[C@@H]([C@@H](C)[C@H]2CC[C@@]3(C)C4=C(CC[C@]23C)[C@@]2(C)CC[C@H](O)C(C)(C)[C@@H]2CC4)OC1=O | > 110 | > 22 | > 50
CC(=O)O[C@@H]1C[C@H]([C@H](C)[C@H]2OC(=O)C(C)=C[C@@H]2O)[C@@]2(C)C[C@H](O)C3=C(CC[C@@H]4C(=C3)C=CC(=O)OC4(C)C)[C@]12C | > 90 | > 18 | > 50
CC(=O)OC[C@@]1(CCC(=O)O)C2=CC[C@]3(C)[C@@H]([C@H](C)[C@@H]4CC=C(C)C(=O)O4)CC[C@@]3(C)C2=CC[C@H]1C(C)(C)O | 88 | 5.5 | > 50
CC1=CC[C@@H]([C@@H](C)[C@H]2CC[C@@]3(C)C4=C(CC[C@]23C)[C@@]2(CO)CC[C@H](O)C(C)(C)[C@@H]2CC4)OC1=O | > 106 | > 21 | > 50
CC(=O)O[C@@H]1C[C@H]([C@H](C)[C@@H]2CC=C(C)C(=O)O2)[C@@]2(C)CC(=O)C3=C(CC[C@@H]4C(=C3)C=CC(=O)OC4(C)C)[C@]12C | 92 | 10 | 50 (≈ 93.2 µM)
CC1=C[C@H](O)[C@@H]([C@@H](C)[C@H]2CC[C@@]3(C)C4=C(CC[C@]23C)[C@@]2(C)CC[C@H](O)C(C)(C)[C@@H]2CC4)OC1=O | 36 | > 21 | > 50
CC(=O)O[C@]12CCC(=O)OC(C)(C)[C@@H]1CCC1=C2CC[C@]2(C)[C@@H]([C@H](C)[C@H]3OC(=O)C(C)=C[C@@H]3O)CC[C@@]12C | > 92 | > 18 | > 50
CC(=O)OC(C)(C)[C@@H]1CC=C2C(=CC[C@]3(C)[C@@H]([C@H](C)[C@H]4OC(=O)C(C)=C[C@@H]4O)CC[C@@]23C)[C@@]12CCC(=O)OC2 | > 92 | > 18 | > 50
CC1=CC[C@@H]([C@@H](C)[C@H]2CC[C@@]3(C)C4=C(CC[C@]23C)C[C@@]2(O)C=CC(=O)OC(C)(C)[C@@H]2CC4)OC1=O | 45 | 19 | > 50
CC(=O)O[C@@H]1C[C@H]([C@H](C)[C@@H]2CC=C(C)C(=O)O2)[C@@]2(C)CCC3=C(CC[C@]4(C(C)(C)O)OC(=O)C=CC4=C3)[C@]12C | 33 | > 19 | > 50
CC1=CC[C@@H]([C@@H](C)[C@H]2C[C@@H](O)[C@@]3(C)C4=C(C=C5C=CC(=O)OC(C)(C)[C@@H]5CC4)CC[C@]23C)OC1=O | 42 | 12 | 50 (≈ 104 µM)
CC(=O)O[C@@H]1C[C@H]([C@H](C)[C@@H]2CC=C(C)C(=O)O2)[C@@]2(C)C[C@H](O)C3=C(CC[C@@H]4C(=C3)C=CC(=O)OC4(C)C)[C@]12C | 34 | > 19 | > 50
CC(=O)O[C@]12CCC(=O)OC(C)(C)[C@@H]1CC=C1[C@]3(C)CC[C@H]([C@H](C)[C@@H]4CC=C(C)C(=O)O4)[C@@]3(C)C[C@H]3O[C@@]132 | > 92 | > 18 | > 50
CC(=O)O[C@@H]1C[C@H]([C@H](C)[C@@H]2CC=C(C)C(=O)O2)[C@@]2(C)CCC3=C(CC[C@@H]4C(=CCC(=O)OC4(C)C)C3)[C@]12C | 94 | 12 | > 50
CC1=CC[C@]2(OC1=O)O[C@H]1O[C@H]3C[C@@]14[C@H](CC[C@@]4(C)C1=C3C=C3C=CC(=O)OC(C)(C)[C@@H]3CC1)[C@@H]2C | > 102 | > 20 | > 50
CC(=O)O[C@@H]1C[C@H]([C@H](C)[C@@H]2CC=C(C)C(=O)O2)[C@@]2(C)C[C@H](O)C3=C(CC[C@H]4C(C)(C)OC(=O)C=C[C@]45O[C@@H]35)[C@]12C | > 90 | > 18 | > 50
CC1=CC[C@@]2(OC1=O)O[C@H]1O[C@H]3C[C@@]14[C@H](CC[C@@]4(C)C1=C3C=C3C=CC(=O)OC(C)(C)[C@@H]3CC1)[C@@H]2C | > 102 | > 20 | > 50

SMILES | IC50 [1] [µM] | IC50 [2] [µM] | MIC [3] [µg/mL]
CC(=O)OC[C@]12CC[C@H](O)C(C)(C)[C@@H]1CCC1=C2CC[C@]2(C)[C@@H]([C@H](C)[C@H]3OC(=O)C(C)=C[C@@H]3O)CC[C@@]12C | 34 | 6.6 | > 50
CC1=CC[C@@H]([C@@H](C)[C@H]2C[C@@H](O)[C@@]3(C)C4=C(C=C5C=CC(=O)OC(C)(C)[C@@H]5CC4)[C@@H](O)C[C@]23C)OC1=O | > 101 | > 20 | > 50
COC(=O)CC[C@]1(COC(C)=O)C2=C(CC[C@H]1C(C)(C)O)[C@]1(C)CC[C@H]([C@H](C)[C@@H]3CC=C(C)C(=O)O3)[C@@]1(C)CC2 | 11 | 15 | 12.5 (≈ 22.4 µM)
C[C@H]1[C@@H](O)O[C@@H]2O[C@@]3(C)CC[C@H]4[C@H](C)CC[C@@H]1[C@@]24OO3 [ARTENIMOL] |  | 0.0028 | 
COC(=O)CC[C@]1(COC(C)=O)C2=CC[C@]3(C)[C@@H]([C@H](C)[C@H]4OC(=O)C(C)=C[C@@H]4O)CC[C@@]3(C)C2=CC[C@H]1C(C)(C)O | 32 | 6.3 | > 50
COC(=O)CC[C@]1(COC(C)=O)C2=CC[C@]3(C)[C@@H]([C@H](C)[C@@H]4CC=C(C)C(=O)O4)CC[C@@]3(C)C2=CC[C@H]1C(C)(C)O | 32 | 8.1 | 50 (≈ 89.8 µM)
CC(=O)O[C@@H]1C[C@H]([C@H](C)[C@@H]2CC=C(C)C(=O)O2)[C@@]2(C)CCC3=C(CC[C@@H]4C(=C3)C=CC(=O)OC4(C)C)[C@]12C | 11 | 18 | > 50
CC(=O)O[C@@H]1C[C@H]([C@H](C)[C@H]2OC(=O)C(C)=C[C@@H]2O)[C@@]2(C)CC(=O)C3=C(CC[C@@H]4C(=C3)C=CC(=O)OC4(C)C)[C@]12C | > 90 | > 18 | > 50
CC1=C[C@H](O)[C@@H]([C@@H](C)[C@H]2C[C@@H](O)[C@@]3(C)C4=C(C=C5C=CC(=O)OC(C)(C)[C@@H]5CC4)CC[C@]23C)OC1=O | 39 | > 20 | > 50
CC1=CC[C@@H]([C@@H](C)[C@H]2CC[C@@]3(C)[C@@]45CC[C@@H](C(C)(C)O4)[C@]4(CCC(=O)OC4)C5=CC[C@]23C)OC1=O | 98 | > 21 | > 50
CC(=O)O[C@]12CCC(=O)OC(C)(C)[C@@H]1CCC1=C2CC[C@]2(C)[C@@H]([C@H](C)[C@@H]3CC=C(C)C(=O)O3)CC[C@@]12C | > 95 | > 19 | > 50
CC(=O)O[C@@H]1C[C@H]([C@H](C)[C@H]2OC(=O)C(C)=C[C@@H]2O)[C@@]2(C)CCC3=C(CC[C@@H]4C(=C3)C=CC(=O)OC4(C)C)[C@]12C | 22 | 7 | 50 (≈ 92.8 µM)
CC1=CC[C@@H]([C@@H](C)[C@H]2CC[C@@]3(C)C4=C(CC[C@]23C)[C@@]2(C)[C@H](O)C[C@H](O)C(C)(C)[C@@H]2CC4)OC1=O | > 106 | > 21 | > 50
CC(=O)[C@H]1C[C@@H](O)[C@@]2(C)C3=C(C=C4C=CC(=O)OC(C)(C)[C@@H]4CC3)[C@@H](O)C[C@]12C | > 125 | > 25 | > 50
CC(=O)OC[C@]12CCC(=O)C(C)(C)[C@@H]1CCC1=C2CC[C@]2(C)[C@@H]([C@H](C)[C@@H]3CC=C(C)C(=O)O3)CC[C@@]12C | > 98 | > 20 | > 50
CC1=CC[C@@H]([C@@H](C)[C@H]2CC[C@@]3(C)C4=C(C=C5C=CC(=O)OC(C)(C)[C@@H]5CC4)CC[C@]23C)OC1=O | > 108 | 18 | > 50
CC1=CC[C@@H]([C@@H](C)[C@H]2C[C@@H](O)[C@@]3(C)C4=C(C=C5C=CC(=O)O[C@@]5(C(C)(C)O)CC4)CC[C@]23C)OC1=O | > 101 | > 20 | > 50
NNC(=O)c1ccncc1 [ISONIAZID] |  |  | 0.047 (≈ 0.343 µM)
